Most compounds without a hit are left out; they make up all but 12% or so of the library.
ROMK primary: modulators of human ROMK potassium channel; B-score at 10 µM; 2% of 130,000 active; P48048; Tet-inducible ROMK, thallium flux fluorescence; actives lie on both sides;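 active = signal ratio slope over the read window, or its plate-corrected B-score, at least 3 SD from the plate mean, either direction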;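 also: B-score of the F/F0 ratio slope over 7 to 12 s after thallium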
Lmaj promast: inhibitors of Leishmania major promastigote growth; Leishmania major promastigotes, resazurin fluorescence viability; inhibition, % at 10 µM; 9% of 200,000 active; AID 1063; in the data active = inhibition above about 50%;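 also: promastigotes grown with compound for 44 hours at 28 °C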
Cl transport mod: modulators of human KCC2 chloride dependent transport; 2.2% of 190,000 active; AID 1456; KCC2 cells, thallium flux FluoZin-2 fluorescence; B-score of Tl+ flux slope (higher = more flux/activation; lower = inhibition) at 10 µM; Q9H2X9;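 active = thallium flux slope and its plate-corrected score both differing from the plate sample mean at a set confidence after two filtering rounds, in either direction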;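 also: slope of fluorescence scaled to starting intensity during 10 to 20 s after thallium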
Diaph inh CS: diaphorase inhibition or chemical oxidation counter-screen. diaphorase resazurin-to-resorufin fluorescence, NADH, 16 min; bacterial (C. kluyveri) enzyme, not human. inhibition, % at 20 µM. 0.69% of 190,000 active. AID 1217;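 active = primary screen inhibition at 20 µM above a set limit, cut at about 50% in these data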;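 also: plate controls were DMSO with full reaction for no effect and wells lacking NADH for full effect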
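System: Bacterial diaphorase enzyme (C. kluyveri) | Incubation: 16-min room-temperature incubation before reading | Benchmarks: No-NADH positive control and DMSO neutral control | Measured by: Resorufin fluorescence 544/590 nm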
Diaphorase act: diaphorase activation or chemical reduction counter-screen; Diaphorase/resazurin coupled assay, resorufin fluorescence, 16 min; hits give high values; 1 = vehicle wells, 0 = NADH-free wells; activation factor at 20 µM; 0.005% of 190,000 active; AID 1229;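 active = diaphorase activity raised at least twofold by the compound at 20 µM; inactive = activation factor below 2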
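Material: purified diaphorase enzyme from Clostridium kluyveri; Also added: 0.114 mM NADH and 0.1 mM resazurin, final amounts; Doses: single compound dose of 20 µM, 1% DMSO final; Times: 16 min enzyme reaction, ambient temperature; Detection: resorufin fluorescence, excitation 544 nm, emission 590 nm; Measure: increased resorufin signal from activators or reducing compounds.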
WT yeast gro inh: growth inhibition of WT yeast, mitochondrial fusion screen. mitochondrial fusion phenotypic screen, WT strain. inhibition, % at 10 µM. 2.1% of 190,000 active. AID 1362; in the data active = inhibition above about 58%; tested in S. cerevisiae
* hit, by the source's call; x = no result shown.

SMILES | ROMK primary | Lmaj promast | Cl transport mod | Diaph inh CS | Diaphorase act | WT yeast gro inh
CCCc1cc(=O)[nH]c(SCC(=O)Nc2cc(C)on2)n1 | 1.1 | -7 | -0.1 | -11 | 1.1 | 6
O=S(=O)(N1CCOCC1)n1cnc2ccccc21 | -0.13 | -1 | x | -3 | 1 | 2
O=C(Nc1ccon1)c1csc2c1CCCC2 | x | 78* | -0.57 | 8 | 0.9 | 13
COc1ccc(-c2ccc(SCC(=O)Nc3nccs3)nn2)cc1OC | -0.0069 | 11 | 0.031 | 1 | 1 | -10
O=C(/C=C/c1ccc[nH]1)c1ccccc1 | -0.29 | -2 | 0.053 | 12 | 0.9 | 1
O=C(NCCCn1ccnc1)c1cc2nc(-c3ccc(Br)cc3)cc(C(F)(F)F)n2n1 | x | 99* | -0.81 | -29 | 1.3 | 30
Cc1nnsc1-c1onc(C)c1C(=O)O/N=C/c1ccc(Cl)cc1 | x | x | -0.33 | x | x | x
COc1ccc(OC)c(C(=O)C2COC(=O)C2)c1 (centres undefined) | 1.1 | 56* | 0.9 | 4 | 1 | 21
CS(=O)(=O)N1CCc2cc(C(=O)N3CCCC3)ccc21 | -0.26 | -6 | 0.27 | 4 | 1 | -14
CCOC(=O)c1c(NC(=O)C2COc3ccccc3O2)sc2c1CC(C)(C)NC2(C)C (centres undefined) | x | 99* | 0.76 | 7 | 0.9 | 48
Cc1cccc(N2CCN(C(=S)Nc3ccc4nc(N5CCN(C)CC5)cc(C)c4c3)CC2)c1C | 0.28 | 101* | 0.99 | -67 | 1.7 | 27
CC(=O)c1cc(-c2ccccc2)n(CC(=O)N2CCCC2)c1C | 0.055 | -5 | 0.35 | 4 | 1 | -10
Cc1ccc(O)c(N=Cc2sc3ccccc3c2Cl)c1 | x | 22 | 0.17 | 18 | 0.8 | 3
CCOC(=O)C1CCN(C(=O)c2cc3ccccc3oc2=O)CC1 | 1.3 | -8 | -0.97 | -15 | 1.1 | 0
CCCCC(CC)C(=O)Nc1ncc([N+](=O)[O-])s1 (centres undefined) | x | 59* | -3.3 | 9 | 0.9 | 52
CCOC(=O)N1CCN(Cc2nc(-c3cccs3)no2)CC1 | -0.67 | -5 | 2.5 | -9 | 1.1 | 2
O=C(COc1ccccc1)N/N=C/c1ccc2c(c1)OCO2 | 0.38 | 1 | 0.085 | 0 | 1 | 15
CCOC(=O)C1=C(C)C2C3C(=O)N(c4ccccc4C)C(=O)C3C1(C)C1C(=O)N(c3ccccc3C)C(=O)C21 (centres undefined) | -0.23 | 56* | -0.51 | 16 | 0.8 | 1
C=C1N(C)c2cc([N+](=O)[O-])c(N)cc2C1(C)C | 0.03 | 13 | 0.31 | 75* | 0.3 | 10
Cc1ccoc1C(=O)N1CCCC(CCC(=O)N2CCN(c3ccccn3)CC2)C1 (centres undefined) | 0.023 | -4 | 0.3 | -5 | 1.1 | -4
O=C(Nc1nnc(-c2ccc(Cl)s2)o1)C1CC1 | -0.019 | 61* | 1.3 | 7 | 0.9 | -5
O=C(Cc1ccc(Cl)cc1)NC(=S)Nc1ccccc1N1CCOCC1 | x | 5 | 2.7 | 26 | 0.7 | 62*
NC(N)=Nc1nc(CCN2C(=O)c3ccccc3C2=O)cs1 | x | 9 | 0.88 | -4 | 1 | 10
CC1=CC(C)(C)n2c(O)c(N=NC(N)=S)c3cccc1c32 | x | 1 | 5.9* | 7 | 0.9 | -2
Cc1ccc2c(c1)c1c3n2CCN(C(=O)C2CC2)C3CCC1 (centres undefined) | x | -5 | x | 15 | 0.8 | 8
SMILES | ROMK primary | Lmaj promast | Cl transport mod | Diaph inh CS | Diaphorase act | WT yeast gro inh
CC1=C(C)/C(=N\OS(=O)(=O)c2ccccc2)C=CC1=O | -4.3* | 101* | x | 100* | 0 | 80*
CCN1C(=O)c2c(C)nc3ccccc3c2C1=O | x | 0 | -0.47 | 15 | 0.8 | 11
O=C(CSc1ncnc2scc(-c3ccccc3)c12)N1CCN(Cc2ccc3c(c2)OCO3)CC1 | x | 0 | 0.62 | 34 | 0.7 | 32
O=C(O)c1ccc2nc(-c3ccco3)c(-c3ccco3)nc2c1 | -0.39 | -3 | -0.031 | 84* | 0.2 | 3
CCN(CC)S(=O)(=O)c1ccc(Cl)c(NC(=O)c2cc(Cl)cc(Cl)c2)c1 | 0.088 | -4 | 1.5 | 5 | 1 | -9
CCc1ccccc1N1CSC2=C(C#N)C(c3cc(OC)c(OC)cc3OC)CC(=O)N2C1 (centres undefined) | x | 19 | -0.62 | 50* | 0.5 | -1
Nc1nc(Cl)cc(N2CCC(c3cc(-c4ccc(Cl)cc4)n[nH]3)CC2)n1 | x | 100* | 0.73 | 11 | 0.9 | 12
O=C(C[n+]1cc(-c2ccccc2)n2c1CCCCC2)c1ccc(Cl)cc1 | x | 70* | -0.48 | 8 | 0.9 | 12
COc1cccc(/C=C(\CC(=O)O)c2nc3ccccc3s2)c1 | 0.066 | -5 | 0.51 | 11 | 0.9 | -2
COc1ccc(NC(=O)C(=S)N2CCCC2)cc1 | 0.011 | -6 | 0.0081 | 6 | 0.9 | -1
CC(=O)NC1CC2CCCC(C1)N2CC(=O)N1CCCc2ccccc21 (centres undefined) | x | -1 | 0.18 | -9 | 1.1 | 21
CC(=O)c1cc(-c2ccccc2)n(CC(=O)Nc2cccc(C)c2)c1C | -0.97 | 64* | -0.74 | 4 | 1 | -2
Cc1ccsc1C(=O)C1CCCN(Cc2cccn2-c2ccc(Cl)cn2)C1 (centres undefined) | -1.3 | 94* | x | 4 | 1 | 28
O=C(CCN1C(=O)c2ccc([N+](=O)[O-])cc2C1=O)Nc1cccc(O)c1 | x | -6 | -0.48 | 20 | 0.8 | -15
Cc1cc(Cl)ccc1OCC(=O)N1CCCN(C(=O)COc2ccc(Cl)cc2C)CC1 | -1.3 | 92* | -1.8 | 7 | 0.9 | 73*
O=Cc1ccc(Oc2ncccn2)cc1 | -0.35 | -4 | -0.13 | 0 | 1 | -9
COC(=O)/C=C1\NCCNC1=O | x | x | 0.12 | x | x | x
CCOC(=O)CSc1nc(C)c2ccc(C)cc2n1 | x | -1 | 0.01 | 11 | 0.9 | 2
COc1ccc(C(CCN2CCCC(C)C2)c2c(OC)cc(OC)c3c2OC(=O)CC3c2cc(OC)c(OC)c(OC)c2)cc1 (centres undefined) | x | x | 0.12 | x | x | x
NC(=O)COc1ncnc2scc(-c3ccc(F)cc3)c12 | 0.84 | 4 | -0.41 | 16 | 0.8 | 1
COc1ccc(N(CC(=O)Nc2ccc(C(N)=O)cc2)S(=O)(=O)c2ccc(C)c([N+](=O)[O-])c2)cc1 | 0.019 | -5 | -1.1 | 8 | 0.9 | -18
CCCOc1cccc(-c2nn(-c3ccccc3)cc2/C=C(\C#N)C(=O)NCCCn2ccnc2)c1 | x | 89* | -0.78 | 6 | 0.9 | 8
COc1ccc(/C=C2\C(=O)NC(=S)N2C(=O)c2ccc(F)cc2)cc1 | x | 4 | 3.4* | 22 | 0.8 | 16

Screening data: PubChem BioAssay, several laboratories
